Data set [1] deals with T1, Prostaglandin E synthase (Homo sapiens, UniProt O14684).
T1 sequence (O14684 whole entry): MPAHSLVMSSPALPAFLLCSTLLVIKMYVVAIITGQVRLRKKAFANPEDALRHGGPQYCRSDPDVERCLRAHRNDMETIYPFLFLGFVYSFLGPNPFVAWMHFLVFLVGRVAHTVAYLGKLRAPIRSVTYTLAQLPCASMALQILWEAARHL
Briefly: Inhibition of mPGES1 in human A549 cells assessed as reduction in IL-1beta-induced PGE2 production preincubated for 30 mins followed by incubation with IL-1beta for 16 to 20 hrs measured after 10 mins by HTRF assay. The class given is cell-based.

The next data set has as its target T2, CYP1A2 (Homo sapiens, UniProt P05177).
T2 sequence (P05177 whole entry): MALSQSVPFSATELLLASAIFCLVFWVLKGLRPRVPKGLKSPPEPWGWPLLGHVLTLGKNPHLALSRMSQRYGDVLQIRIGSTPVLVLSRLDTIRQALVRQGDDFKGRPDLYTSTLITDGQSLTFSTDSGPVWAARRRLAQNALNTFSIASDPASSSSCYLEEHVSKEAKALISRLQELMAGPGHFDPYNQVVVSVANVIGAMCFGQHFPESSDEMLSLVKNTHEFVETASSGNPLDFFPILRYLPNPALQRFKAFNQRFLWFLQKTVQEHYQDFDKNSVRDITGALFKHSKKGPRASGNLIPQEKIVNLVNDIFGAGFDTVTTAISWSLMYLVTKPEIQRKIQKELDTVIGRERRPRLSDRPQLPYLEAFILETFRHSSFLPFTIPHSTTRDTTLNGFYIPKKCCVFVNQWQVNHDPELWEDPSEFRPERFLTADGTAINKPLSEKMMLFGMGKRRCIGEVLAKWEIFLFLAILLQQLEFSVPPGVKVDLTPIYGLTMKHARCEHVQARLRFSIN
Description: Inhibition of CYP1A2 in human liver microsomes at 10 uM after 20 mins in presence of NADPH by LC-MS/MS analysis. The format is ADME. The procedure, abridged: (§1)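 Percent inhibition of each CYP isoform by test compound at 10 µM, compared with a no-inhibitor control. Run in triplicate.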
(Liver microsomes are a subcellular fraction often used to study metabolism.)

A short description of data set [2]: Metabolic stability in human liver microsomes assessed as parent compound remaining at 1 uM after 60 mins in presence of NADPH by LC-MS/MS analysis. The conditions noted are these: read-out: Stability. The format is ADME, microsome. In short, it runs like this:
(§2)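 Compound incubated 60 min at 37 °C with human, rat or guinea pig liver microsomes; percent parent remaining, triplicates.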

A further data set deals with CYP2C19 (Homo sapiens, UniProt P33261). Description: Inhibition of CYP2C19 in human liver microsomes at 10 uM after 40 mins in presence of NADPH by LC-MS/MS analysis. The class given is ADME. In short, it runs like this: as §1
CYP2C19, sequence (P33261 whole entry): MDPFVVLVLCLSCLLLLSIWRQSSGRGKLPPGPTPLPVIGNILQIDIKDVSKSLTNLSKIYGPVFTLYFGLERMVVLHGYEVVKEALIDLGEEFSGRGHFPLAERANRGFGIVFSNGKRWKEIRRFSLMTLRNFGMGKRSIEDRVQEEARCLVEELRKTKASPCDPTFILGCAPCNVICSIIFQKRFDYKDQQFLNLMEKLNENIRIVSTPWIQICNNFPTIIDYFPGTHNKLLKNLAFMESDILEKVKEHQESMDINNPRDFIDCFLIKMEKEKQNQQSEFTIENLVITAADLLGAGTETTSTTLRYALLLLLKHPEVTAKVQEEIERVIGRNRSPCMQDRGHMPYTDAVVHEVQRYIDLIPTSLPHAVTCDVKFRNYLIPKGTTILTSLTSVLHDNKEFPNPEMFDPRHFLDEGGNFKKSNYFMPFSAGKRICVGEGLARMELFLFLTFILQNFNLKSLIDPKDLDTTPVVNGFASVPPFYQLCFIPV
The nature of data set [3]: Protein binding in guinea pig plasma at 10 uM after 5 hrs by equilibrium dialysis based LC-MS/MS analysis. The settings on record: read-out: PPB (converted). The class given is ADME, cell-free, Cavia porcellus. The procedure, abridged:
(§3)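 Equilibrium dialysis at 10 μM compound; result expressed as percent bound.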

A further data set concerns the target CYP2D6 (Homo sapiens, UniProt P10635). Briefly: (§4) Inhibition of CYP2D6 in human liver microsomes at 10 uM after 20 mins in presence of NADPH by LC-MS/MS analysis. The format is ADME. The conditions noted are these: liver microsomes. The procedure, abridged:
as §1

The target of the next data set is CYP2C9 (Homo sapiens, UniProt P11712). Description: Inhibition of CYP2C9 in human liver microsomes at 10 uM after 20 mins in presence of NADPH by LC-MS/MS analysis. The class given is ADME. The procedure, abridged: as §1
CYP2C9, sequence (P11712 whole entry): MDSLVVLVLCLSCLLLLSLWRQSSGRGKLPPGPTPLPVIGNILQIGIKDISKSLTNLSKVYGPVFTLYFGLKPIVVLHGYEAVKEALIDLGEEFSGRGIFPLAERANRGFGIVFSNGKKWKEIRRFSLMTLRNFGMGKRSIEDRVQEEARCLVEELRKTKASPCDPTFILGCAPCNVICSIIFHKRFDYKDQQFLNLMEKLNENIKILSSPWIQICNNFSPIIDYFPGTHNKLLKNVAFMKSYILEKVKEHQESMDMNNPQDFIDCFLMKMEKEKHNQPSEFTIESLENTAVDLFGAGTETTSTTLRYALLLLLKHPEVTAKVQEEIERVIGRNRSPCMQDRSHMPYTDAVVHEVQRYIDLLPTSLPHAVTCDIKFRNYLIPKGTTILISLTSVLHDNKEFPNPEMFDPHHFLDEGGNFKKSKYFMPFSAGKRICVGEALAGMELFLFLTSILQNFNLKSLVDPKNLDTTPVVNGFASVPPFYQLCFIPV
The target in data set [4] is T1, Prostaglandin E synthase. Briefly: Inhibition of recombinant human mPGES1 expressed in CHO cells assessed as reduction in PGE2 production using PGH2 as substrate incubated for 10 mins followed by substrate addition measured for 1 min. The class given is cell-based.
In another data set the target is CYP3A4 (Homo sapiens, UniProt P08684). Briefly: Inhibition of CYP3A4 in human liver microsomes at 10 uM after 20 mins in presence of NADPH by LC-MS/MS analysis. The class given is ADME. The procedure, abridged: as §1
CYP3A4, sequence (P08684 whole entry): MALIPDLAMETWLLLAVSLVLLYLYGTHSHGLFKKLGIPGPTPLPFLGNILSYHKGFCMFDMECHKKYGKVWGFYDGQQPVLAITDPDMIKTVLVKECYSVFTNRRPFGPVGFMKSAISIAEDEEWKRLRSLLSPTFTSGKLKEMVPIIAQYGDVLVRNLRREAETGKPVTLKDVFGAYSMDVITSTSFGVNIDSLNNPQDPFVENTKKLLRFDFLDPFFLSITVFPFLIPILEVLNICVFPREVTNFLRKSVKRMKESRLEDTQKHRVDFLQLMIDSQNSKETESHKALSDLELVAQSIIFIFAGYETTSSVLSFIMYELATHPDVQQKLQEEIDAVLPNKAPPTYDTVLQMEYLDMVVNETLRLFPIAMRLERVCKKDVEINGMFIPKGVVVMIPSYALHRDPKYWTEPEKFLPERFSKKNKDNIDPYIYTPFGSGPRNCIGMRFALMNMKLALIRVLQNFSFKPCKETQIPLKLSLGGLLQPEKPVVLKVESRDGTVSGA
Data set [5] is described as follows: Protein binding in human plasma at 10 uM after 5 hrs by equilibrium dialysis based LC-MS/MS analysis. The format is ADME, cell-free. The settings on record: read-out: PPB (converted). The procedure, abridged:
as §3
For orientation: Equilibrium dialysis compares concentrations on both sides of a semipermeable membrane.

A short description of data set [6]: Metabolic stability in guinea pig liver microsomes assessed as parent compound remaining at 1 uM after 60 mins in presence of NADPH by LC-MS/MS analysis. The class given is ADME, Cavia porcellus, microsome. The conditions noted are these: read-out: Stability. The procedure, abridged:
as §2

Data set [7] has as its target T1, Prostaglandin E synthase. Description: Inhibition of mPGES1 in human whole blood assessed as reduction in LPS-induced PGE2 production measured after 20 to 24 hrs.
Data set [8] can be described thus: Apparent passive permeability of the compound by PAMPA. The class given is ADME. In short, it runs like this:
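Passive permeability by PAMPA, using a 2% lecithin in dodecane membrane. Run in triplicate.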
A general note: The PAMPA barrier holds no transporters, so it reflects passive diffusion.

A further data set deals with Cytochrome P450 2D6 (Homo sapiens, UniProt P10635). Described as §4. The class given is ADME. The settings on record: microsomes, 20 min, 10 µM. The procedure, abridged: as §1
Cytochrome P450 2D6, sequence (P10635 whole entry): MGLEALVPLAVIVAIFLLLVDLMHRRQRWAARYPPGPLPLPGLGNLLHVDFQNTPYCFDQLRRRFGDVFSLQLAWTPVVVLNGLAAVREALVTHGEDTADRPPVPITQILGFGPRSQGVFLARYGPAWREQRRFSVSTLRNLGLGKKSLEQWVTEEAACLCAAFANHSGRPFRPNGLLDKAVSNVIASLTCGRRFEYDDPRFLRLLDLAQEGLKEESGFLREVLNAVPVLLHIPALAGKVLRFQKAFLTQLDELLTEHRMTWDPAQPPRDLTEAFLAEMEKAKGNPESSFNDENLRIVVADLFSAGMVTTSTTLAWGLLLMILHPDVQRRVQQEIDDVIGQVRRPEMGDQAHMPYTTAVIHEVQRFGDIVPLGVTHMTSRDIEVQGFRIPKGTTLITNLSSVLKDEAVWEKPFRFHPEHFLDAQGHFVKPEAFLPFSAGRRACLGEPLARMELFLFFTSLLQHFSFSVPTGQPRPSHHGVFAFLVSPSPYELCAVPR
A further data set deals with Cavia porcellus. Briefly: Analgesic activity in Dunkin-Hartley guinea pig hyperalgesia pain model assessed as inhibition of LPS-induced hyperalgesia at 10 mg/kg, po administered 2 hrs prior to LPS challenge measured after 4.5 hrs relative to control. The format is functional. In short, it runs like this: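 Guinea pigs received compound orally, once daily, at 10, 30 or 100 mg/kg, 2 h before LPS was injected into the plantar surface of the right paw. Saline-injected animals served as the comparison for thermal hyperalgesia. Plasma and brain drug levels taken 7 h after dosing, mean of n = 6–9 per group, from a single experiment.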

Data set [9] in a line: Metabolic stability in rat liver microsomes assessed as parent compound remaining at 1 uM after 60 mins in presence of NADPH by LC-MS/MS analysis. The class given is ADME, microsome. The settings on record: read-out: Stability. The procedure, abridged:
as §2

The next data set deals with hERG (KCNH2) (Homo sapiens, UniProt Q12809). Briefly: Inhibition of human ERG at 10 uM by patch clamp assay relative to control. In short, it runs like this:
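hERG current measured by patch clamp with test compound at 10 µM; result given as % inhibition.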

pIC50: −log10 of the molar value.

CYP2D6, sequence (P10635 whole entry): as above
hERG (KCNH2), sequence (Q12809 whole entry): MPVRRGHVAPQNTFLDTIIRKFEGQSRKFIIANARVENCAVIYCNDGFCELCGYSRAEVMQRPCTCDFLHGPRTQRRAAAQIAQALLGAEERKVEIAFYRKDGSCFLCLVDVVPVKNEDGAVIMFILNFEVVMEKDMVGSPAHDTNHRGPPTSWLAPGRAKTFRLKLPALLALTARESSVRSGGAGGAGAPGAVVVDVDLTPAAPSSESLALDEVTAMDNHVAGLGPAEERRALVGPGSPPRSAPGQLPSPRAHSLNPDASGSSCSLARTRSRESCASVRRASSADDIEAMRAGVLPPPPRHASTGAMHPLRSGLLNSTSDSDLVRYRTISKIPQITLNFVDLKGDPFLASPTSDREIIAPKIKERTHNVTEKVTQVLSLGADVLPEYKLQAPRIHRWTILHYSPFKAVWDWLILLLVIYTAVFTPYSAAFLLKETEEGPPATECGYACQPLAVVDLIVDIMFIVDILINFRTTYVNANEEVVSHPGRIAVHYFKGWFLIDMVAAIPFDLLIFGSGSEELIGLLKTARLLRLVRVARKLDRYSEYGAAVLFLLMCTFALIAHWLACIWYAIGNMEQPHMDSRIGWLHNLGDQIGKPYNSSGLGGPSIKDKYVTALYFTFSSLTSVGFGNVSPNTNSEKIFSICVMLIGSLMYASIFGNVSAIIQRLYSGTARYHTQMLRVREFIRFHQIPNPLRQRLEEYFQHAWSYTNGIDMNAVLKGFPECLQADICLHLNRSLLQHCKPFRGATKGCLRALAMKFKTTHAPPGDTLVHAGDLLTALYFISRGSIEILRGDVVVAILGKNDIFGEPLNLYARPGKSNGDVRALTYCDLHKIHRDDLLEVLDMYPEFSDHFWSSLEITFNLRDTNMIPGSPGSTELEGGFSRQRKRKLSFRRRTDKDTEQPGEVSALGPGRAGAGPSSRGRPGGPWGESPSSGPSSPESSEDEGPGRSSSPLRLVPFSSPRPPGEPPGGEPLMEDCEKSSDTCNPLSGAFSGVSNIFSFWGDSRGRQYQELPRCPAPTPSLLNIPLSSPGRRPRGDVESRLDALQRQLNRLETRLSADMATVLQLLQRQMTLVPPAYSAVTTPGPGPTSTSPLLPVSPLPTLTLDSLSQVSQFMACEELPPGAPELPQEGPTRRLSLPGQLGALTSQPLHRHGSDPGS

On to `CC1(C)Cc2c(c(C(=O)Nc3ccccc3C(F)(F)F)cc3nc(Nc4c(F)cccc4Cl)[nH]c23)O1`, for which the values for the negative-log IC50 (pIC50) at Prostaglandin E synthase [1], on Prostaglandin E synthase [4] and at Prostaglandin E synthase [7] were 8.01, 8.29 and 6.27, respectively. Further, the inhibition at 20 min, 10 µM came out at 17% at CYP1A2, 4% at CYP2D6, 29% at CYP2C9 and 11% on CYP3A4. Moreover, the figures for the remaining at 1 h, 1 µM in data set [2] and in data set [6] were 93% and 89%, respectively. Further, on CYP2C19, the inhibition at 40 min, 10 µM turned out to be 46%. Moreover, the fraction unbound at 5 h, 10 µM in [3] and in data set [5] was less than 0.005 throughout. Moreover, in data set [8], the apparent permeability (Papp) was 0.12 ×10⁻⁶ cm/s.
Turning to `CC1(C)Cc2c(c(C(=O)Nc3ccccc3C(F)(F)F)cc3nc(Nc4c(Cl)cccc4Cl)[nH]c23)O1`, the pIC50 on Prostaglandin E synthase [1] is 8.28; at Prostaglandin E synthase [4] it was 8.31; at Prostaglandin E synthase [7], 6.30. The inhibition at 20 min, 10 µM was determined as 18% at CYP1A2, 16% on CYP2C9 and 17% at CYP3A4. For the same compound, the inhibition at 40 min, 10 µM on CYP2C19 is 30%. At Cytochrome P450 2D6, the “inhibition (INH)” value is recorded as “Not Active”. For the same compound, in data set [6], the remaining at 1 h, 1 µM turned out to be 86%.
`O=C(O)Cc1ccccc1Nc1c(Cl)cccc1Cl` [DICLOFENAC]: the inhibition in vivo at 10 mg/kg in the data set on Cavia porcellus turned out to be 85%.
With `CC1(C)Cc2c(c(C(=O)Nc3c(F)cccc3F)cc3nc(Nc4c(Cl)cccc4Cl)[nH]c23)O1`, the pIC50 at Prostaglandin E synthase [1] is 7.82; on Prostaglandin E synthase [4], 8.19; on Prostaglandin E synthase [7], 6.18. The inhibition at 20 min, 10 µM on CYP1A2 turned out to be 14%; at CYP2C9, 35%; on CYP3A4 it was 24%. Also, the remaining at 1 h, 1 µM worked out at 72% in data set [2] and 80% in data set [6]. For the same compound, at CYP2C19, the inhibition at 40 min, 10 µM worked out at 41%. At Cytochrome P450 2D6, the “inhibition (INH)” value was “Not Active”.
With `Cc1cc(C(F)(F)F)ccc1NC(=O)c1cc2nc(Nc3c(F)cccc3Cl)[nH]c2c2c1OC(C)(C)C2`, the pIC50 at Prostaglandin E synthase [1] is 8.22; at Prostaglandin E synthase [4], 8.21; on Prostaglandin E synthase [7] it was 6.57. Besides, the inhibition at 20 min, 10 µM on CYP1A2 turned out to be 26%; on CYP2D6 it was 16%; on CYP2C9, 1%; at CYP3A4, 20%. Moreover, the remaining at 1 h, 1 µM worked out at 82% in data set [2], 91% in [9] and 72% in [6]. Further, the inhibition at 40 min, 10 µM on CYP2C19 came out at 38%. In addition, testing at 10 µM against hERG (KCNH2) gave an inhibition of 16.2%. The apparent permeability coefficient (Papp) in [8] is 0.31 ×10⁻⁶ cm/s.

Usually pIC50 stands for the negative decadic logarithm of the IC50, by convention in mol/L. What is called inhibition is how much of the control response was suppressed. Usually Papp stands for a coefficient for how fast a substance crosses the barrier. One may read the inhibition in vivo as the percentage by which the read-out fell short of the control.

Values taken from ChEMBL document CHEMBL4219124, “Alleviating CYP and hERG liabilities by structure optimization of dihydrofuran-fused tricyclic benzo[d]imidazole series - Potent, selective and orally efficacious microsomal prostaglandin E synthase-1 (mPGES-1) inhibitors: Part-2” (Bioorg Med Chem Lett, 2018).
